Screens (PubChem)
mIAP block – blocks mouse intestinal alkaline phosphatase | purified mouse IAP, CDP-Star luminescence, 30 min | inhibition, % at 10 µM | actives 0.2% (n = 330,000) | AID 2806;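 active = inhibition of at least 40% at 10 µM in the primary screen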;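 note: plate controls were DMSO with enzyme for no effect and no enzyme wells for full effect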
mIAP activ – mouse IAP activation; actives 0.24% (n = 330,000); muIAP, CDP-Star luminescence, 30 min; active compounds read high; 1 = vehicle-only enzyme signal, 0 = enzyme-free wells; activation factor at 10 µM;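 active = activation factor of at least 2 at 20 µM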
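Assay system: mouse IAP enzyme; Reagent: CDP-Star chemiluminescent phosphatase substrate; Compound: DMSO-dissolved test compounds; Incubation: 30 min, room temperature; Technique: luminescence from enzymatic CDP-Star hydrolysis; Controls: DMSO-only wells and no-enzyme negative control.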
hIAP act – human IAP activation; P09923; purified human IAP, CDP-Star luminescence, 30 min; active compounds read high; 1 = vehicle-only enzyme, 0 = enzyme-free background; activation factor at 10 µM; actives 0.16% (n = 330,000); AID 2524;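 active = activation factor of the enzyme at least 2-fold when tested at 20 µM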
Target sequence (P09923 whole entry, looked up): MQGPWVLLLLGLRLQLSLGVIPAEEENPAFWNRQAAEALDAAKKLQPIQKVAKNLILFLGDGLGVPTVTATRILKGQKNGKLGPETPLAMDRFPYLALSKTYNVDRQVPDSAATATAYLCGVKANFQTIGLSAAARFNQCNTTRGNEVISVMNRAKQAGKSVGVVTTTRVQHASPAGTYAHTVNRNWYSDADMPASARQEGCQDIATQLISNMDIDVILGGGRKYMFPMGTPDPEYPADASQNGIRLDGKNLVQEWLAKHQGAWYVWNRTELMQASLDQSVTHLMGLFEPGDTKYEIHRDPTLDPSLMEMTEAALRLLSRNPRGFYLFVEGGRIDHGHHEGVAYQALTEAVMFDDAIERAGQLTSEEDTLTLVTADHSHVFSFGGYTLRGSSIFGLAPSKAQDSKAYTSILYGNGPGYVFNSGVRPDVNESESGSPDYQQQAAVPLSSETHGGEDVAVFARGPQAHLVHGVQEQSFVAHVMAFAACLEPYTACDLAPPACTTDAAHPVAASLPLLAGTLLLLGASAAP
bIAP act – increases bovine intestinal alkaline phosphatase activity | purified bovine IAP, CDP-star luminescence, 30 min; active compounds read high; fold of DMSO-control signal, blank-subtracted | activation factor at 20 µM | actives 0.17% (n = 200,000) | AID 1016;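 active = activation factor of 2 or more at 20 µM, a signal rise over negative controls twice the positive control's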
bIAP inh – intestinal alkaline phosphatase (bovine) inhibition | purified bovine IAP, CDP-star luminescence, 30 min | inhibition, % at 20 µM | 190,000 tested, under 10 active | AID 1019;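 active = over 50% inhibition of intestinal alkaline phosphatase at 20 µM in the single-dose screen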
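test system = bovine IAP enzyme | medium = DEA buffer 100 mM, pH 9.8, with MgCl2 1.0 mM, ZnCl2 0.02 mM | detection = luminescence | dosing = single compound dose of 20 µM, 2% DMSO final | incubation = 30 min reaction at room temperature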
hIAP block – blocks human intestinal alkaline phosphatase; P09923; purified IAP, CDP-Star luminescence, 30 min; inhibition, % at 10 µM; actives 0.12% (n = 330,000); AID 2544;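 active = inhibition reaching a set limit with compound at 10 µM in the primary screen, cut at about 35% in these data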;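 note: plate controls were DMSO wells with enzyme for no effect and no-enzyme buffer wells for full effect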
mIAP inh confirm – mouse IAP inhibition confirmation. shares compounds with mIAP block. purified mouse IAP, CDP-Star luminescence, 30 min. inhibition, % at 10 µM. actives 4.7% (n = 11,000). AID 434971;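 active = inhibition of at least 40% at 10 µM in either of the two replicates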;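 note: plate controls were DMSO wells with enzyme for no effect and buffer wells lacking enzyme for full effect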
* marks the source's active call; other numbers are inactive results; i = inactive; · = no result given. Shown are actives, neighbours in structure and some others; about 0.77% of the full set was active somewhere.

SMILES	mIAP block	mIAP activ	hIAP act	bIAP act	bIAP inh	hIAP block	mIAP inh confirm
CC(C)Oc1ccc(CNC(=S)Nc2ccccc2)cc1Cl	-86.2	1.86	1.3	·	·	-29.9	·
Oc1ccc(Cl)cc1-c1cc(-c2ccco2)[nH]n1	79.9*	0.201	0.992	1.1	-11.2	0.8	80.3*
O=C1CSC(=S)N1N1C(=O)c2cccc([N+](=O)[O-])c2C1=O	57.0*	0.43	1.1	0.5	49.1	-9.7	67.7*
CC(=O)c1cccc(CN2CCC(n3nccc3NC(=O)CCCc3ccccc3)CC2)c1	-10.3	1.1	1.23	·	·	-23.4	·
C#CCOCCOCCOCCNc1nc(N2CCN(C(=O)CCCCCCCCCCNC(=O)[C@H]([C@@H](C)CC)n3cc(CCCCN=C(N)N)nn3)CC2)nc(N2CCN(C(=O)CCCCCCCCCCNC(=O)[C@@H]([C@H](C)O)n3cc(C)nn3)CC2)n1	-366.1	4.66*	1.08	·	·	-8.1	i
O=C1CC(c2ccc(O)c(O)c2)Oc2c1ccc(O)c2O (centres undefined)	77.9*	0.221	0.724	·	·	27.6	80.9*
Cc1ccc(NC(=S)NCc2ccccc2)cc1S(=O)(=O)N1CCCCC1	-480.6	5.81*	1.58	1.4	-38.0	-58.3	-186.7
CC(=O)c1cccc(NC(=O)C2CCCN(S(=O)(=O)c3ccc(F)cc3)C2)c1 (centres undefined)	-3.0	1.03	1.14	0.9	13.0	-14.2	·
CCOC(=O)N1CCN(S(=O)(=O)N2CCCC(C(=O)NC(C)c3ccccc3)C2)CC1 (centres undefined)	-3.9	1.04	1.02	·	·	-2.5	·
CCCC1Oc2ccccc2C(=O)N(CC(=O)c2ccc3c(c2)OCCO3)C1=O (centres undefined)	6.7	0.933	1.12	·	·	-12.3	·
CN(CC(=O)Nc1ccccc1Sc1ccccc1)Cc1nc2ccccc2c(=O)[nH]1	-7.1	1.07	1.74	1.6	-57.8	-74.2	·
C#CCOCCOCCOCCNc1nc(N2CCN(C(=O)CCCCCCCCCCNC(=O)[C@@H](CCSC)n3cc(CCO)nn3)CC2)nc(N2CCN(C(=O)CCCCCCCCCCNC(=O)[C@H](CCCN=C(N)N)n3cc(C[C@@H](C)CC)nn3)CC2)n1	i	7.73*	1.58	·	·	-58.4	i
COc1ccc(CNc2ncnc3c2[nH]c2ccccc23)cc1	-206.5	3.06*	1.65	·	·	-64.5	-171.2
Cc1ccc(NS(=O)(=O)c2ccc3[nH]c(=O)oc3c2)c(C)c1	79.9*	0.201	0.945	·	·	5.5	85.1*
COc1cccc(-c2cn(C[C@H]3CC[C@@H]([C@@H]4CC[C@H](Cn5cc(-c6cccc(OC)c6)nn5)O4)O3)nn2)c1	-2.8	1.03	0.907	·	·	9.3	·
O=C(N/N=C/c1ccc([N+](=O)[O-])o1)c1sc2ccccc2c1Cl	41.7*	0.583	0.87	·	·	13.0	53.7*
N#Cc1c(SCC(=O)Nc2nc3ccc(Br)cc3s2)sc2c(O)cc(=O)[nH]c12	41.4*	0.586	1.02	·	·	-2.0	71.8*
COc1ccc(CCNC(=O)c2ccc(CNc3c(N4CCOCC4)c(=O)c3=O)cc2)cc1OC	4.0	0.96	0.932	1	1.2	6.8	·
CC(=O)c1cc(CN2CCC(C(=O)Nc3ccc(-n4nc(C)cc4C)cc3)CC2)cs1	-2.2	1.02	0.926	·	·	7.4	·
CSc1cccc(NC(=O)Nc2ccc(Cl)cc2)c1	-147.5	2.48*	0.939	0.9	5.9	6.1	-106.2
CCOc1ccc(S(=O)(=O)N2CCN(C(=O)c3ccc(C)c(S(=O)(=O)N4CCOCC4)c3)CC2)cc1	-0.6	1.01	0.977	·	·	2.3	·
O=C(CSc1nccc(=O)[nH]1)Nc1cccc2ccccc12	-3.9	1.04	0.723	·	·	27.7	·
O=C(Nc1cccc(Cl)c1)Nc1nc(-c2ccccc2)cs1	-183.5	2.83*	1.13	0.4	·	-12.8	-116.0
O=C(NCC1CC1)Nc1ccc(Cl)cc1	-8.7	1.09	1.09	·	·	-8.8	·
O=C(NCCO)Nc1ccc2nc(-c3ccco3)c(-c3ccco3)nc2c1	41.8*	0.582	1.06	0.9	7.3	-5.7	49.3*
SMILES	mIAP block	mIAP activ	hIAP act	bIAP act	bIAP inh	hIAP block	mIAP inh confirm
COc1cc(C(=O)N(c2ccc(C)c(C)c2)C2C=CS(=O)(=O)C2)cc(OC)c1OC (centres undefined)	-2.8	1.03	0.914	1.1	-5.9	8.6	·
O=C(NN1C(=O)/C(=C\c2ccc(O)c([N+](=O)[O-])c2)SC1=S)c1ccccc1Cl	43.6*	0.564	0.818	·	·	18.2	48.8*
Cc1ccc(CN2CCC(c3nc4ccc(Cl)cc4[nH]3)CC2)cc1	-59.9	1.6	1.07	1.4	-37.9	-6.6	·
Cc1cc(C)c(C#N)c(SCC(=O)Nc2cc(C)on2)n1	-2.0	1.02	0.838	·	·	16.2	·
CCS(=O)(=O)n1nc(-c2ccco2)nc1SC	22.4	0.776	0.989	0.9	6.2	1.1	35.6*
CS(=O)(=O)c1ccc(Cl)c(NC(=O)Cc2c(Cl)cccc2Cl)c1	-0.1	1	1.1	0.9	12.2	-10.5	·
CS(=O)(=O)c1ccccc1-c1nnc(NC(=O)c2cccc(N3C(=O)CCC3=O)c2)o1	-1.2	1.01	0.944	·	·	5.6	·
CCc1ccc(NC(=S)NC2CC3CCCC(C2)N3Cc2ccccc2)cc1 (centres undefined)	-396.5	4.96*	1.45	4.6*	-364.4	-44.9	-169.6
O=[N+]([O-])c1ccc(Cl)c2c1C1C=CCC1C(c1ccccn1)N2 (centres undefined)	19.4	0.806	0.971	0.8	18.5	2.9	·
N#Cc1c(-c2ccccc2)nc(N2CCCCCC2)[nH]c1=O	4.9	0.951	0.994	1	0.7	0.6	·
